This is an account of results in ChEMBL document CHEMBL1134394, “Synthesis and biological activity of aminoguanidine and diaminoguanidine analogues of the antidiabetic/antiobesity agent 3-guanidinopropionic acid” (2001).

Test [1] has as its system Mus musculus. Put plainly: Terminal lean body weight was determined in ob/ob mice after oral administration for two weeks (control = 25+/-1). Format: functional.
The species entered for test [2] is Mus musculus. Put plainly: Average daily dose was determined in ob/ob mice(0). The class given is functional.
In test [3] the test system is Mus musculus. Put plainly: Terminal fat body weight was determined in ob/ob mice after oral administration for two weeks (control = 28+/-0.9). The class given is functional.
Test [4] concerns the target Creatine kinase M-type (Homo sapiens) (UniProt P06732). Put plainly: Reaction rate of creatine kinase activity is determined at 100 mM concentration (relative to creatine).
Test [5] relates to Mus musculus. Briefly: Average daily food consumption was determined in ob/ob mice after oral administration for two weeks (control = 90+/-3). Format: functional.
For test [6], the species on record is Mus musculus. Briefly: Initial body weight was determined in ob/ob mice (control=55+/-1). Format: functional.
Test [7] relates to Mus musculus. Briefly: Terminal body weight was determined in ob/ob mice after oral administration for two weeks (control = 53+/-1). The class given is functional.
The test system of test [8] is Mus musculus. Put plainly: Terminal blood glucose level was determined in ob/ob mice after oral administration for two weeks (control = 226+/-29). Format: functional. In short, it runs like this:
(§1)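 ob/ob mice on Purina 5015 chow, given drug as admixture in milled chow for 14 days. Intake measured from food-bowl weight change. Blood from retro-orbital sinus, heparinized, kept on ice and analyzed promptly. Blood glucose measured before and after treatment. Group sizes 8–15, housed at 21 °C on 12 h light–dark cycle; two-way ANOVA, Student–Newman–Keuls post hoc.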

The nature of test [9]: Inhibition of creatine transport was assessed from Percent inhibition of [C14] creatine uptake. Format: functional. Also on record: concentration or dose not given beside the values. As to conditions: dose or concentration not given here.
The species entered for test [10] is Mus musculus. Briefly: Initial blood glucose level was determined in ob/ob mice (control=228+/-19). Format: functional. A digest of the protocol:
as §1

Bounds are passed on as bounds.

Creatine kinase M-type (Homo sapiens), sequence (P06732 whole entry): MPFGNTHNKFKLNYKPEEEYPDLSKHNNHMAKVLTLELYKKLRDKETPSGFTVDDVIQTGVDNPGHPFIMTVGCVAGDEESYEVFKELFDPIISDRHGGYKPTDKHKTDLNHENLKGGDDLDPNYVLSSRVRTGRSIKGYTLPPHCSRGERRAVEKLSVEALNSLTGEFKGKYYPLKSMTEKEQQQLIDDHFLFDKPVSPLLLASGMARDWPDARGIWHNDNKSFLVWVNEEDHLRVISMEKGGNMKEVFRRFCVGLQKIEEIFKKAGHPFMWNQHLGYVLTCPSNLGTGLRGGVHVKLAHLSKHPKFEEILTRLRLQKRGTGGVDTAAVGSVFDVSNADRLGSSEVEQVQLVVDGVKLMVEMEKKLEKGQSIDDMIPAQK

The inhibition is the drop in the measured response relative to a control, in per cent. On to `N=C(N)NCCC(=O)O` [OMPENACLID], for which the Body weight in the test on Mus musculus [1] was 24 g; in the test on Mus musculus [3] it was below 24 g; in the test filed under Mus musculus [6], 54 g; with Mus musculus [7], 48 g. Besides, the Dose in the test filed under Mus musculus [2] was 377 mg/kg. Further, in test [4], the Reaction rate is 2.4. Further, in the test on Mus musculus [5], the Food intake worked out at 75 g/kg. For the same compound, the Blood glucose with Mus musculus [8] was 147 mg/dL; in the test filed under Mus musculus [10], 229 mg/dL. Also, the inhibition in test [9] amounted to 97%.
